# Calls of active or inactive are those of the source. The calls are words filed in the database; no cut-off is given here.
# Key:
# [1] = molecular target: T1, Mitogen-activated protein kinase kinase kinase 12 (Homo sapiens) (UniProt Q12852); assay: Inhibition of Flag DLK (unknown origin) transfected in HEK293 cells assessed as reduction of phosphorylation of JNK at 0.1 to 10 uM incubated for 5 hrs measured by Western blot analysis; type: cell-based
# T1 sequence (whole entry): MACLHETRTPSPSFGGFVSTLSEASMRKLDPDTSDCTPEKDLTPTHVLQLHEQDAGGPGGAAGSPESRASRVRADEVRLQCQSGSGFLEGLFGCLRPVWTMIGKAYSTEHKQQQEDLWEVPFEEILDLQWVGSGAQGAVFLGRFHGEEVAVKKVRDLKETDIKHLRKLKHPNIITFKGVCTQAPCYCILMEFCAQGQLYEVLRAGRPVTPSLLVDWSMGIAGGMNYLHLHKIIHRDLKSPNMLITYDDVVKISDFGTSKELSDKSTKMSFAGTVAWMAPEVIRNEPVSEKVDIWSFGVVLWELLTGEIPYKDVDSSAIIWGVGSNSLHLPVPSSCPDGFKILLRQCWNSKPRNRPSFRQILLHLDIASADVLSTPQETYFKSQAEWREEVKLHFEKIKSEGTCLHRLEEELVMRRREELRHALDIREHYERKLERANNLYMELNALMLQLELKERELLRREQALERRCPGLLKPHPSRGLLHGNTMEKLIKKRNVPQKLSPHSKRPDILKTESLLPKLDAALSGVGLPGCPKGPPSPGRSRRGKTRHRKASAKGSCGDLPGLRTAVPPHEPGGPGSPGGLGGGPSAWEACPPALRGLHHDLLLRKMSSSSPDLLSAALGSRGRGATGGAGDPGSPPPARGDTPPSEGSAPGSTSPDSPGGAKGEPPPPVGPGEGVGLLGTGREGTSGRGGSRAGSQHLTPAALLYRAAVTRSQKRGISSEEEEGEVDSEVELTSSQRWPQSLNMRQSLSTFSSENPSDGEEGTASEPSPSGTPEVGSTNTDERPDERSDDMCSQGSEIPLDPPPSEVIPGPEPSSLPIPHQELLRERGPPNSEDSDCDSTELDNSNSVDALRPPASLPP
# Procedure, shortened: (§1)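 HEK293 cells were transfected with Flag-tagged DLK, with kinase-dead DLK K152A as comparator, 24 h before compound addition. Cells were then exposed to compound for 5 h. Phospho-MKK4, phospho-MKK7, phospho-JNK and phospho-c-Jun were probed.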
# [2] = molecular target: 5'-AMP-activated protein kinase catalytic subunit alpha-1 (Homo sapiens) (UniProt Q13131); assay: Inhibition of PRKAA1 (unknown origin) at 1 uM by FRET method
# Sequence of 5'-AMP-activated protein kinase catalytic subunit alpha-1 (Homo sapiens) (Q13131 whole entry, looked up): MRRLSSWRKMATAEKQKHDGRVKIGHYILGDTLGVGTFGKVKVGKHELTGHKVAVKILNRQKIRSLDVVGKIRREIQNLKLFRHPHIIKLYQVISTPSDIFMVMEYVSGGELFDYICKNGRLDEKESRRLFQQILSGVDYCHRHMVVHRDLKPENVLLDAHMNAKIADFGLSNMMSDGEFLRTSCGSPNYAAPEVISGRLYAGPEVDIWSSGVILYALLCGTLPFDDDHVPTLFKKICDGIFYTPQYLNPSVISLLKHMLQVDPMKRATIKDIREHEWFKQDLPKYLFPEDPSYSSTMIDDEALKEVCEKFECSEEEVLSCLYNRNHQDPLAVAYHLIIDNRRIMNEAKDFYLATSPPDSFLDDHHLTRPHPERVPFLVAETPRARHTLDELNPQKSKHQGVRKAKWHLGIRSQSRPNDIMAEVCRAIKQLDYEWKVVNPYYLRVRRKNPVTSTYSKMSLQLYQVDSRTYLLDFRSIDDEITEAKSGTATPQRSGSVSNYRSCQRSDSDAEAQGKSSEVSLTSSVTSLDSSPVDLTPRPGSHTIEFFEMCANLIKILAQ
# Procedure, shortened: (§2)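 Single-point screen at 1 uM against a panel of 58 representative kinases. Readout was labeled-peptide phosphorylation by FRET (Z′-LYTE), using the vendor's protocols.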
# [3] = molecular target: Mitogen-activated protein kinase kinase kinase 9 (Homo sapiens, UniProt P80192); assay: Inhibition of MLK1 (unknown origin) at 1 uM by FRET method; procedure, shortened: as §2
# [4] = molecular target: Mitogen-activated protein kinase 10 (Homo sapiens, UniProt P53779); assay: Inhibition of JNK3 (unknown origin) by FRET method
# Sequence of Mitogen-activated protein kinase 10 (P53779 whole entry): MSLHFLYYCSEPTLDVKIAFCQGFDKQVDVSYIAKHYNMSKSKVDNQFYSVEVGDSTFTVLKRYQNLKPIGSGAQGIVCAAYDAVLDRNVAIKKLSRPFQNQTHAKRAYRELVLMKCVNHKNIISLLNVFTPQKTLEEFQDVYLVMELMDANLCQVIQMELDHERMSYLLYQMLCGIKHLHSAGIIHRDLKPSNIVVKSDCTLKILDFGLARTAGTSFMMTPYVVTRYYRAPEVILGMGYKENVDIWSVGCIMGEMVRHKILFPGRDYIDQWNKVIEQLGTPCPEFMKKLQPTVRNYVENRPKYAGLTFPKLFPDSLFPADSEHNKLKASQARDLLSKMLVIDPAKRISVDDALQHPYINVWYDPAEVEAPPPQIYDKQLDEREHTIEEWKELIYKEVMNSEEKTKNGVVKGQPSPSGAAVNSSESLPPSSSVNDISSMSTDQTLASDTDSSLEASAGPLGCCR
# Procedure, shortened: (§3)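 JNK1, JNK2 and JNK3 IC50 values came from a 10-point dose–response enzymatic assay.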
# [5] = molecular target: Glycogen synthase kinase-3 beta (Homo sapiens, UniProt P49841); assay: Inhibition of GSK3beta (unknown origin) by FRET method
# [6] = molecular target: Platelet-derived growth factor receptor beta (Homo sapiens) (UniProt P09619); assay: Inhibition of PDGFRbeta (unknown origin) at 1 uM by FRET method; procedure, shortened: as §2
# Sequence of Platelet-derived growth factor receptor beta (Homo sapiens) (P09619 whole entry): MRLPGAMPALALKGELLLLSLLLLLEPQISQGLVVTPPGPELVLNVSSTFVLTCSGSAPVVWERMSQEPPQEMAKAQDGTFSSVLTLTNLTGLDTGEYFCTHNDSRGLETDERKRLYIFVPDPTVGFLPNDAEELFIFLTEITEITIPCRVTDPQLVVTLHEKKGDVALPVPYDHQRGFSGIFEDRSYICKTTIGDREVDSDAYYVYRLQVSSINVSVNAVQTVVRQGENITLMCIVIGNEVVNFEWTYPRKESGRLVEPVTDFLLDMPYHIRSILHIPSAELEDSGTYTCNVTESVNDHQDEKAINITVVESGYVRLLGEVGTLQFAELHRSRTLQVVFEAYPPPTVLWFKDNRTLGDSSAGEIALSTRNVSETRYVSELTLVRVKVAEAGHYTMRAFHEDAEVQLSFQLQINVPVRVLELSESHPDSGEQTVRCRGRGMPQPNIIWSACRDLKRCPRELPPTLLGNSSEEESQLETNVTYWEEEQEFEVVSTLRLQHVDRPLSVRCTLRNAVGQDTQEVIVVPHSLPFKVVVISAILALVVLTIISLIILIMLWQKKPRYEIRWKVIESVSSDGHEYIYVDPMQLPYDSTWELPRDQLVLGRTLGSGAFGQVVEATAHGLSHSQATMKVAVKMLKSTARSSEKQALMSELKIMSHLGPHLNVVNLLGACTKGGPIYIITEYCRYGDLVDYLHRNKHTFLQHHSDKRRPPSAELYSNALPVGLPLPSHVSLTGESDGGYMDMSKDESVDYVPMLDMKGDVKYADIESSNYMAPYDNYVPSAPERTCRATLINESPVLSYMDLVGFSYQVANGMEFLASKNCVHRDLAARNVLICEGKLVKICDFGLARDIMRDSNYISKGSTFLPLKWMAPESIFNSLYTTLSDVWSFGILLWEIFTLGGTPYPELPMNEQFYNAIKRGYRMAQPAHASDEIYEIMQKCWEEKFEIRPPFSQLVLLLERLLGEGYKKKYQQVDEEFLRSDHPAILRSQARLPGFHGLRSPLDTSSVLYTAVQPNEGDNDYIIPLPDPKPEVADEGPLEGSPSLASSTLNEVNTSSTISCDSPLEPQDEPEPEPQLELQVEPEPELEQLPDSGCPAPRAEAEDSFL
# [7] = Half life in […] rat at 0.4 or 1 mg/kg, iv and 1 or 5 mg/kg, po; type: ADME, organism-based; conditions: in vivo
# Procedure, shortened: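 Rat PK used iv dosing at 0.4 or 1 mg/kg in 60% PEG solution and po dosing at 1 or 5 mg/kg as an aqueous 1% methylcellulose suspension. Free clearance is CL/fu, where fu is the fraction unbound in plasma.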
# [8] = molecular target: Proto-oncogene tyrosine-protein kinase receptor Ret (Homo sapiens) (UniProt P07949); assay: Inhibition of Ret (unknown origin) at 1 uM by FRET method; procedure, shortened: as §2
# Sequence of Proto-oncogene tyrosine-protein kinase receptor Ret (Homo sapiens) (P07949 whole entry): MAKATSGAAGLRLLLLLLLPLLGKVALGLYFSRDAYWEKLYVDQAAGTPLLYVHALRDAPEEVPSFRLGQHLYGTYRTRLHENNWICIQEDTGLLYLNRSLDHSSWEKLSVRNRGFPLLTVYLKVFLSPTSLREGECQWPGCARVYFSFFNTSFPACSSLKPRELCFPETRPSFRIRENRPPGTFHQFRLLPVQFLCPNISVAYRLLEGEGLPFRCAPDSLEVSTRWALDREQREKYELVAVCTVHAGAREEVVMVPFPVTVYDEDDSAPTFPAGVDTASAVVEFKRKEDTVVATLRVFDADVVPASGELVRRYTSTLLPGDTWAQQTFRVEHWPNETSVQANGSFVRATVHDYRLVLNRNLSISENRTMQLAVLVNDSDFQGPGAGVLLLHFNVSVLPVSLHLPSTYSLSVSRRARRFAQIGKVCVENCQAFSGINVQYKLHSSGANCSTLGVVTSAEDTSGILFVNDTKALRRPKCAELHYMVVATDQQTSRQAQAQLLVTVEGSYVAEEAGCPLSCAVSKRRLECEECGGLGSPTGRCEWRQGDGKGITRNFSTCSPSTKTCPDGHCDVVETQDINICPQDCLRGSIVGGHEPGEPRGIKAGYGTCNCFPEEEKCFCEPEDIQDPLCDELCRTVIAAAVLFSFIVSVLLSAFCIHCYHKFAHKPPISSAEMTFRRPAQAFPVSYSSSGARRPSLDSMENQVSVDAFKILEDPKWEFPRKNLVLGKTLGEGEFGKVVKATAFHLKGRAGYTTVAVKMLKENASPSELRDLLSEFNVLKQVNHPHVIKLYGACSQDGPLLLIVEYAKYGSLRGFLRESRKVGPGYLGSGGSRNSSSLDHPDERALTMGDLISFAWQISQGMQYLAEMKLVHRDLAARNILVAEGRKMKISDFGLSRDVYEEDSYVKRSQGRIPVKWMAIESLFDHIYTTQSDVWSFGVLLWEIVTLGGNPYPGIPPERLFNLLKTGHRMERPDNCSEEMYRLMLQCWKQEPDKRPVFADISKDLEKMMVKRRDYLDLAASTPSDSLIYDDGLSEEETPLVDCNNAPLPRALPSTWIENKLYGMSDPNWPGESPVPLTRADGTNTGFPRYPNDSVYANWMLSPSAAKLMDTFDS
# [9] = molecular target: Receptor-type tyrosine-protein kinase FLT3 (Homo sapiens) (UniProt P36888); conditions: 1 uM
# Sequence of Receptor-type tyrosine-protein kinase FLT3 (Homo sapiens) (P36888 whole entry): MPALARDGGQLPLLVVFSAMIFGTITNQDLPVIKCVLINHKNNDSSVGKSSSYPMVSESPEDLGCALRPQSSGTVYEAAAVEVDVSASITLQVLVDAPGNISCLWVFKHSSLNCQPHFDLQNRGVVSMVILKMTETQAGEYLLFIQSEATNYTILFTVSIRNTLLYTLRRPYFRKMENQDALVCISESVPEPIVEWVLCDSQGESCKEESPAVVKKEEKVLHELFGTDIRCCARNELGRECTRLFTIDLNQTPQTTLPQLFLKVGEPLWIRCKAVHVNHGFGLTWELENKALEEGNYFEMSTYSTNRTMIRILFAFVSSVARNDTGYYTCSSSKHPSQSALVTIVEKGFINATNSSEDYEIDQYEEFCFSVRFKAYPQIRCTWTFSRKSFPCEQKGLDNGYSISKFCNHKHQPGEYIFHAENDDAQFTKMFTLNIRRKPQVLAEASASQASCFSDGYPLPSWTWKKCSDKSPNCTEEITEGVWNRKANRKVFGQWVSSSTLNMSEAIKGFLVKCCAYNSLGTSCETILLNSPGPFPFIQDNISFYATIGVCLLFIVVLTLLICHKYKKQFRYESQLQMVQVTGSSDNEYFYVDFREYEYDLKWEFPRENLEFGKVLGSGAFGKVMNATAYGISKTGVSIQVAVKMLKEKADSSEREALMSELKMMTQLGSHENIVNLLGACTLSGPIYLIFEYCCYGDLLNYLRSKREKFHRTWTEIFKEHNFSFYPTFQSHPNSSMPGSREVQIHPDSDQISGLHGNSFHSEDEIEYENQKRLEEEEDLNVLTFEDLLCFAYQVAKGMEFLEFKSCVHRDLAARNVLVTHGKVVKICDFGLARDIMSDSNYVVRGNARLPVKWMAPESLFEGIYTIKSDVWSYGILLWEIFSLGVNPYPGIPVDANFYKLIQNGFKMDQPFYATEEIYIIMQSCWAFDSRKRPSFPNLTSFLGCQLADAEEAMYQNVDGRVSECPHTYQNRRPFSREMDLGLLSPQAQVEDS
# [10] = molecular target: Ephrin type-A receptor 2 (Homo sapiens) (UniProt P29317); assay: Inhibition of EphA2 (unknown origin) at 1 uM by FRET method
# Procedure, shortened: (§4)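 SelectScreen panel of 58 kinases, each tested at a single 1 µM compound concentration. Read-out was Z′-LYTE FRET of labeled peptide phosphorylation, run by the vendor's protocols, reported as percent inhibition.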
# [11] = molecular target: Dual specificity mitogen-activated protein kinase kinase 1 (Homo sapiens) (UniProt Q02750); assay: Inhibition of MEK1 (unknown origin) at 1 uM by FRET method; procedure, shortened: as §4
# Sequence of Dual specificity mitogen-activated protein kinase kinase 1 (Homo sapiens) (Q02750 whole entry): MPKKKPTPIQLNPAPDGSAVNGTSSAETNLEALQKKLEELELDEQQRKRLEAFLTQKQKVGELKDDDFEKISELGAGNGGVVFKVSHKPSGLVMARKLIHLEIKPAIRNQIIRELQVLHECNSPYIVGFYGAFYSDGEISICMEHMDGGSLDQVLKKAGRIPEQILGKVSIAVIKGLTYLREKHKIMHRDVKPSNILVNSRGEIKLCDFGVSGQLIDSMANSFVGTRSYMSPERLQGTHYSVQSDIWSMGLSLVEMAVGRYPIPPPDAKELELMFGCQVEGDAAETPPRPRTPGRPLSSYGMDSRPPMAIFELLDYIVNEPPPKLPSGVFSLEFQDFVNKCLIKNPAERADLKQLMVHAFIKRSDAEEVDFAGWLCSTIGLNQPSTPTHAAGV
# [12] = molecular target: Casein kinase II subunit alpha (Homo sapiens) (UniProt P68400); assay: Inhibition of CK2alpha1 (unknown origin) at 1 uM by FRET method; procedure, shortened: as §4
# Sequence of Casein kinase II subunit alpha (Homo sapiens) (P68400 whole entry, looked up): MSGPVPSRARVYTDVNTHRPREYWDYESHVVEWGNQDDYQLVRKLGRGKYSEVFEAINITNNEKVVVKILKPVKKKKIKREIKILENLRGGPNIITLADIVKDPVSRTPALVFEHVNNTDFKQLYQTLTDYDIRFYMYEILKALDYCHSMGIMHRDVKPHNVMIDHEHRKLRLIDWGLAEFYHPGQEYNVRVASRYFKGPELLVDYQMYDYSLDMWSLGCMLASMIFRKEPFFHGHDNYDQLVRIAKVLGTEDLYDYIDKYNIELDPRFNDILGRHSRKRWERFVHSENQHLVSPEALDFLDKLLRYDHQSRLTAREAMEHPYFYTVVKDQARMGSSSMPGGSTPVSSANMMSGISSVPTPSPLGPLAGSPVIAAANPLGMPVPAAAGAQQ
# [13] = molecular target: Serine/threonine-protein kinase PLK1 (Homo sapiens) (UniProt P53350); assay: Inhibition of PLK1 (unknown origin) at 1 uM by FRET method; procedure, shortened: as §2
# [14] = molecular target: T1, Mitogen-activated protein kinase kinase kinase 12 (Homo sapiens); assay: Inhibition of Flag DLK (unknown origin) transfected in HEK293 cells assessed as reduction of phosphorylation of MKK4 at 0.1 to 10 uM incubated for 5 hrs measured by Western blot analysis; type: cell-based; procedure, shortened: as §1
# [15] = molecular target: Mitogen-activated protein kinase kinase kinase 11 (Homo sapiens, UniProt Q16584); assay: Inhibition of MLK3 (unknown origin) at 1 uM by FRET method; procedure, shortened: as §2
# [16] = molecular target: T1, Mitogen-activated protein kinase kinase kinase 12 (Homo sapiens); assay: Inhibition of Flag DLK (unknown origin) transfected in HEK293 cells assessed as reduction of phosphorylation of c-Jun at 0.1 to 10 uM incubated for 5 hrs measured by Western blot analysis; type: cell-based; procedure, shortened: as §1
# [17] = molecular target: Mitogen-activated protein kinase 9 (Homo sapiens, UniProt P45984); assay: Inhibition of JNK2 (unknown origin) by FRET method; procedure, shortened: as §3
# [18] = molecular target: Serine/threonine-protein kinase PAK 4 (Homo sapiens) (UniProt O96013); assay: Inhibition of PAK4 (unknown origin) at 1 uM by FRET method; procedure, shortened: as §2
# [19] = molecular target: Mitogen-activated protein kinase kinase kinase 8 (Homo sapiens) (UniProt P41279); assay: Inhibition of Cot (unknown origin) at 1 uM by FRET method; procedure, shortened: as §4
# [20] = molecular target: Serine/threonine-protein kinase Nek1 (Homo sapiens) (UniProt Q96PY6); assay: Inhibition of NEK1 (unknown origin) at 1 uM by FRET method; procedure, shortened: as §2
# [21] = molecular target: High affinity nerve growth factor receptor (Homo sapiens, UniProt P04629); assay: Inhibition of TrkA (unknown origin) by FRET method
# Procedure, shortened: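 Biochemical IC50 determination from a 10-point dose-response in an enzymatic Z′-LYTE assay. Labeled-peptide phosphorylation was read by FRET under the vendor's protocols.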
# [22] = molecular target: Hepatocyte growth factor receptor (Homo sapiens) (UniProt P08581); assay: Inhibition of Met (unknown origin) at 1 uM by FRET method; procedure, shortened: as §2
structure (smiles),measurement,setting,value
N#Cc1ccnc(Nc2cc(C3CCN(C4COC4)CC3)n(C3CCCC3)n2)c1,inhibition,[1],Active
same,inhibition,[2],1.8%
same,inhibition,[3],4.4%
same,IC50,[4],2100 nM
same,IC50,[5],682 nM
same,inhibition,[6],23.8%
same,half-life,[7],1.7 h
same,inhibition,[8],29.6%
same,inhibition,[9],65.4%
same,inhibition,[10],23%
same,inhibition,[11],4%
same,inhibition,[12],1.3%
same,inhibition,[13],7.3%
same,inhibition,[14],Active
same,inhibition,[15],1.4%
same,inhibition,[16],Active
same,IC50,[17],5000 nM
same,inhibition,[18],48%
same,inhibition,[19],15.6%
same,inhibition,[20],3.1%
same,IC50,[21],464 nM
same,inhibition,[22],23.4%
